The test system of assay [1] is PDE4 (PKA site). The assay is described as follows: PDE4 phosphorylation at the PKA site in striatal slices. The format is cell-based, mouse. The gist of the method:
(§1)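 Acute mouse striatal slices, drug-treated, analysed by quantitative immunoblot. Phospho-specific signals normalized to the matching total-protein blot; loading normalized to β-actin, GAPDH and/or Coomassie. The PDE4 PKA-site antibody was an affinity-purified polyclonal, phosphorylation state-specific. Mean ± s.e.m.; t-test or ANOVA with Bonferroni post hoc.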

The subject of assay [2] is NMDA receptor. The assay is described as follows: NMDA receptor current, whole-cell recording in striatal neurons. The class given is cell-based, mouse. As to conditions: D-APV 50 µM; NMDA 100 µM; -70 mV.
The target in assay [3] is PDE4B1 phosphorylation by Cdk5 (Homo sapiens, UniProt Q00535). The assay is described as follows: In vitro Cdk5-dependent phosphorylation of PDE4. The class given is biochemical, rat.
Chain of PDE4B1 phosphorylation by Cdk5 (Q00535 whole entry): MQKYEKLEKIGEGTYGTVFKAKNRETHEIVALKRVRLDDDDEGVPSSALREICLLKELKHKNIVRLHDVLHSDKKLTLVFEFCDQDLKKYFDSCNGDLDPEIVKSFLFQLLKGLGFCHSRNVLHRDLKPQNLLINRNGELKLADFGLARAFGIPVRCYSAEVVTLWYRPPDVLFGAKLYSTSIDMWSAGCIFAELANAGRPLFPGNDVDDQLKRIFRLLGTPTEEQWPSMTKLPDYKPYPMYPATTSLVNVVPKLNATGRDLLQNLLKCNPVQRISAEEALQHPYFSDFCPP
Chain of PDE4B1 phosphorylation by Cdk5 (Q15078 99-307 partner limits assumed): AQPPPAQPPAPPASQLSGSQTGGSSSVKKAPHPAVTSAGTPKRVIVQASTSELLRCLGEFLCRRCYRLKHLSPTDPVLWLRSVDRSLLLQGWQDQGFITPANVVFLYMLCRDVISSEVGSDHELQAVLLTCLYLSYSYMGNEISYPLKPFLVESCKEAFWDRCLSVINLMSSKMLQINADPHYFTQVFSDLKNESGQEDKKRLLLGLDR
In assay [4] the test system is cAMP in striatal slices. The assay is described as follows: cAMP level in striatal slices. The format is cell-based, mouse.
Assay [5] concerns PDE4B1 (PKA site). The assay is described as follows: PKA-mediated PDE4 phosphorylation in PC12 cells. The format is cell-based. The settings on record: FSK 10 µM, n = 8 reactions, WT vs S145A at 3 min *P = 0.0241, at 15 min ***P < 0.0001.
In assay [6] the test system is animals. The settings on record: ref [35]–[37]; cited from earlier work.
Assay [7] relates to PDE4. As to conditions: ref [35]–[37]; cited from earlier work.
Assay [8] concerns humans. The settings on record: ref [35]–[37]; cited from earlier work.
The subject of assay [9] is synapsin (Ser9). The assay is described as follows: Phospho-Ser9 synapsin in striatal slices. The format is cell-based, mouse. As to conditions: 50 µM roscovitine, n = 3-6. The gist of the method:
as §1

Assay [10] deals with CREB (Ser133). The assay is described as follows: Phospho-Ser133 CREB in striatal slices. The class given is cell-based, mouse. As to conditions: 50 µM roscovitine, n = 3-6. Put shortly: as §1
The test system of assay [11] is DARPP-32 (Thr34). The assay is described as follows: Phospho-Thr34 DARPP-32 in striatal slices. The format is cell-based, mouse. As to conditions: 50 µM roscovitine, n = 3-6. The gist of the method:
(§2)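 Acute mouse striatal slices were exposed to test compound and analysed by quantitative immunoblotting. Phospho-specific signals were normalized to the corresponding total-protein blots, and loading to β-actin, GAPDH and/or coomassie staining. Values are mean ± s.e.m.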

Assay [12] concerns PDE. The assay is described as follows: PDE activity in striatal lysates. The class given is biochemical, mouse. The settings on record: n = 4 slices.
Assay [13] concerns AMPA receptor subunit GluR1 (Ser845). The assay is described as follows: Phospho-Ser845 GluR1 in striatal slices. The class given is cell-based, mouse. As to conditions: 50 µM roscovitine, n = 3-6. Put shortly: as §2
The subject of assay [14] is mice. The assay is described as follows: Forced swim test. As to conditions: infusion into NAc, two-trial FST, n = 5-7 (Supplementary Fig. 12c). The format is in vivo, mouse. The gist of the method: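 Bilateral stereotaxic infusion into NAc under isoflurane (AP +1.50 mm from bregma, ML ±1.4 mm, DV −3.90 mm), 1 µl per hemisphere of peptide (115 µM) or PKA inhibitor (45 µM). Testing followed 90 min after peptide or 45 min after inhibitor. Mice aged 10–12 weeks swam in a glass cylinder of 25°C water for 10 min, then 8 min 24 h later. Two researchers, blind to treatment, scored immobility at 2–6 min.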

Peptide text beside a SMILES is read from it.

Consider `CCNC(=O)[C@H]1O[C@@H](n2cnc3c(N)nc(NCCc4ccc(CCC(=O)O)cc4)nc32)[C@H](O)[C@@H]1O` [CGS21680], for which, in assay [1] (5 µM, 2 min, Cdk5 cKO striatum, n = 4 slices from 2 mice, WT CGS vs cKO CGS *P = 0.0354), the “PKA-mediated PDE4 phosphorylation in response to CGS21680” value was “Loss of PKA-mediated PDE4 phosphorylation”.
With `N[C@H](CCCP(=O)(O)O)C(=O)O` [D-APV], in [2], the NMDA-evoked current entry was “blocked”.
As for `CC[C@H](C)[C@H](NC(=O)[C@H](CCCCN)NC(=O)[C@@H](NC(=O)[C@H](CCC(N)=O)NC(=O)[C@@H](N)CCCNC(=N)N)[C@@H](C)CC)C(=O)N[C@@H](Cc1c[nH]c2ccccc12)C(=O)N[C@@H](Cc1ccccc1)C(=O)N[C@@H](CCC(N)=O)C(=O)N[C@@H](CC(N)=O)C(=O)N[C@@H](CCCNC(=N)N)C(=O)N[C@@H](CCCNC(=N)N)C(=O)N[C@@H](CCSC)C(=O)N[C@@H](CCCCN)C(=O)N[C@@H](Cc1c[nH]c2ccccc12)C(=O)N[C@@H](CCCCN)C(=O)N[C@@H](CCCCN)C(=O)N[C@@H](CCC(=O)O)C(=O)N[C@@H](CO)C(=O)N[C@@H](Cc1ccccc1)C(=O)N[C@@H](CC(C)C)C(=O)N[C@@H](Cc1ccc(O)cc1)C(=O)N[C@@H](CCCNC(=N)N)C(=O)N[C@@H](CO)C(=O)N[C@@H](CC(=O)O)C(=O)N[C@@H](CO)C(=O)N[C@@H](CC(=O)O)C(=O)N[C@@H](Cc1ccc(O)cc1)C(=O)N[C@@H](CC(=O)O)C(=O)N[C@@H](CC(C)C)C(=O)N[C@@H](CO)C(=O)N1CCC[C@H]1C(=O)N[C@@H](CCCCN)C(=O)N[C@@H](C)C(=O)N[C@@H](CCSC)C(=O)O` [PDE4-siP] (H-RQIKIWFQNRRMKWKKESFLYRSDSDYDLSPKAM-OH), inhibition in assay [3] was half-maximal at 13 µM (IC50).
Consider `Oc1cc2c(c(Cl)c1O)CCNCC2c1ccccc1` (centres unmarked) [SKF81297], for which the cAMP level result in assay [4] (SKF81297 (1 µM, 10 min unless stated otherwise), n = 4 slices, **P = 0.0030) is “increase cAMP to similar levels”.
Regarding `C=C[C@@]1(C)CC(=O)[C@]2(O)[C@@]3(C)[C@@H](O)CCC(C)(C)[C@@H]3[C@H](O)[C@H](OC(C)=O)[C@@]2(C)O1` [forskolin], in assay [1] (striatal slices (Supplementary Fig. 1e)), the “PDE4 phosphorylation by PKA” value is “increased PDE4 phosphorylation by PKA”. In [5], the “PKA-mediated PDE4 phosphorylation after forskolin, S145A PDE4B1 versus WT” value is recorded as “reduced PKA-mediated PDE4 phosphorylation”.
Turning to `COc1ccc(C2CNC(=O)C2)cc1OC1CCCC1` (centres unmarked) [rolipram, 4-[3-(cyclopenotoxyl)-4-methoxyphenyl]-2-pyrrolidone], in assay [6], the “behavioral responses to stressors” value was “affect behavioral responses to stressors in animals”. Moreover, in assay [7], the cAMP result was “elevate cAMP”. The antidepressant activity result in [8] is listed as “have antidepressant activity in humans”.
Take `CC[C@H](CO)Nc1nc(NCc2ccccc2)c2ncn(C(C)C)c2n1` [roscovitine]: in assay [9], the “PKA-dependent phosphorylation of synapsin (Ser9)” value is listed as “induced PKA-dependent phosphorylation”. Further, in [10], the “PKA-dependent phosphorylation of CREB (Ser133)” value is on record as “induced PKA-dependent phosphorylation”. In assay [4] (Ros, n = 3 slices, *P = 0.0216), the cAMP level result is on record as “increase cAMP to similar levels”. The “phosphorylation of DARPP-32 (Thr34)” value in assay [11] was “increased phosphorylation”. Moreover, the PDE activity result was “attenuates PDE activity” in assay [12] (roscovitine 10 µM, *P = 0.011) and “attenuates PDE activity” in [12] (roscovitine 50 µM, **P = 0.0037). The “phosphorylation of GluR1 (Ser845)” value in assay [13] was “increased phosphorylation”.
Regarding “RRRRRRR- ESFLYRSDSDYDLSPKAM [poly-arginine tagged PDE4 peptide]”, the FST performance result in assay [14] is given as “analogical effect on FST performance”.

In general, IC50 refers to the concentration needed to halve the response being measured.

Values taken from PMC4519694 (Nature neuroscience, 2015).
